Here are results for 1 molecule from ChEMBL document CHEMBL4842389, “Discovery of Dolastatinol: A Synthetic Analog of Dolastatin 10 and Low Nanomolar Inhibitor of Tubulin Polymerization” (ACS Med Chem Lett, 2021).

Activity calls are given as the source filed them. The rule behind the calls is not given here. Square brackets hold non-standard residues; d marks the D form. Peptide text beside a SMILES is read from it. Dolaproine = CO[C@@H]([C@@H]1CCCN1)[C@@H](C)C(=O)O; Dil = CC[C@H](C)[C@H](NC)[C@@H](CC(=O)O)OC; NMeV = CN[C@H](C(=O)O)C(C)C

For one assay, the target named is Tubulin (Homo sapiens) (UniProt P68371+Q9H4B7+P0DPH7+P68366+Q13509+Q71U36+P04350+Q3ZCM7+P07437+P68363+Q9BQE3+Q6PEY2+Q13885+Q9BVA1+Q9BUF5). Nature of the assay: Inhibition of microtubule in human MDA-MB-231 cells assessed as reduction in microtubule network in interphase cells measured after 24 hrs by DAPI staining based immunofluorescence microscopic analysis. The assay is classed as cell-based. The note with it: dose 5-625 nM. The essentials:
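MDA-MB-231 cells (10 000/well, 70–80% confluent) treated 24 h at 5, 25, 125 and 625 nM in DMEM. Fixed in 4% paraformaldehyde, permeabilized with 0.2% Triton X-100, blocked in 5% BSA, stained with anti-α-tubulin (DM1A, 1:800, 16 h) and Alexa Fluor 488 secondary, nuclei with DAPI. Imaged at 40×; interphase microtubule network quantified, unpaired two-tailed t test.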

Assay [1] relates to MDA-MB-231. The assay can be described thus: Cell cycle arrest in human MDA-MB-231 cells assessed as accumulation at G2/M phase at 125 nM after 24 hrs by RNaseA/propidium iodide staining based FACSCalibur flow cytometry (reference value: 26.37 %). The assay is classed as functional. (In flow cytometry, cells or beads pass a laser one at a time.)
Assay [2] has as its system MDA-MB-231. The assay can be described thus: Cell cycle arrest in human MDA-MB-231 cells assessed as accumulation at S phase at 125 nM after 24 hrs by RNaseA/propidium iodide staining based FACSCalibur flow cytometry (reference value: 19.96 %). The assay is classed as functional.
Assay [3] concerns MDA-MB-231. The assay can be described thus: Cell cycle arrest in human MDA-MB-231 cells assessed as accumulation at G1 phase at 125 nM after 24 hrs by RNaseA/propidium iodide staining based FACSCalibur flow cytometry (reference value: 37.64 %). The assay is classed as functional.
Assay [4] concerns MDA-MB-231. The assay can be described thus: Cell cycle arrest in human MDA-MB-231 cells assessed as accumulation at sub G1 phase at 125 nM after 24 hrs by RNaseA/propidium iodide staining based FACSCalibur flow cytometry (reference value: 3.27 %). The assay is classed as functional.
Assay [5] deals with MDA-MB-231. The assay can be described thus: Inhibition of cell migration in human MDA-MB-231 cells assessed as reduction of cell mobility at 5 nM measured at 24 hrs by well scratch method. The assay is classed as functional, cell-based. The essentials:
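MDA-MB-231 cells (3 × 10^4/well) attached overnight, then exposed to 5 nM in serum-free DMEM for 48 h. Monolayer scratched, debris washed off, complete medium added without drug. Images taken at 10× at 0 h and after 24 h; percentage wound coverage quantified. Two-tailed unpaired t test.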

Assay [6] relates to MDA-MB-231. Nature of the assay: Cytotoxicity against human MDA-MB-231 cells assessed as reduction in cell viability incubated for 96 hrs by XTT assay. The assay is classed as functional, cell-based. In outline:
(§1)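 XTT viability assay on human breast cancer cells. Cells were seeded at 5000 cells/well, left to adhere overnight, then exposed to increasing compound concentrations for 96 h in complete medium with DMSO below 0.05% final. Wells were washed and refed, then given XTT reagent for 3 h, with absorbance read at 450 nm. Response was normalized to DMSO controls. Tetraplicates, three independent experiments. IC50 from a four-parameter variable-slope fit.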
In general terms: Formazan colour is commonly taken as a measure of viable cells.

Another assay relates to BT-474. The assay can be described thus: Cytotoxicity against human BT-474 cells assessed as reduction in cell viability incubated for 96 hrs by XTT assay. The assay is classed as functional, cell-based. The note with it: BT-474, 96 h. In outline: as §1
The next assay has as its system SK-BR-3. The assay can be described thus: Cytotoxicity against human SKBR3 cells assessed as reduction in cell viability incubated for 96 hrs by XTT assay. The note with it: SK-BR-3, 96 h. The assay is classed as functional, cell-based. In outline: as §1
The test system of assay [7] is MDA-MB-231. The assay can be described thus: Induction of mitochondrial disintegration in human MDA-MB-231 cells at 625 nM measured after 24 hrs by Mitotracker green dye based fluorescence microscopy. The assay is classed as functional, cell-based. The essentials:
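MDA-MB-231 cells (7000/well) grown overnight in DMEM with 10% FBS, then given 5, 25, 125 or 625 nM for 24 h. Live cells labelled 30 min with 75 nM MitoTracker Green FM in serum- and phenol red-free DMEM, counterstained with DAPI for 15 min, and imaged by fluorescence microscopy at 40× to view mitochondrial fission.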

The term IC50 denotes the concentration that inhibits the measured activity by half. `CC[C@H](C)[C@@H]([C@@H](CC(=O)N1CCC[C@H]1[C@H](OC)[C@@H](C)C(=O)N[C@@H](Cc1ccccc1)C(=O)O)OC)N(C)C(=O)[C@@H](NC(=O)[C@@H](NC)C(C)C)C(C)C` (H-[NMeV]V[Dil][Dolaproine]F-OH): the inhibition result on Tubulin (Homo sapiens) is “Dose-Dependent Effect”. Besides, the Activity in the assay on MDA-MB-231 [1] came to 32.79%; with MDA-MB-231 [2], 16.11%; in the assay with MDA-MB-231 [3] it was 30.88%; in the assay with MDA-MB-231 [4], 9.66%. In addition, the inhibition result in the assay with MDA-MB-231 [5] is “Active”. For the same molecule, the figures for the IC50 result in the assay with MDA-MB-231 [6], in the assay on BT-474 and in the assay on SK-BR-3 were “Not Active”, 8.8 nM and 5.3 nM, respectively. Moreover, the result with MDA-MB-231 [7] was inactive.
